# Source: ChEMBL document CHEMBL2069262, “Stimulation of Glucose-Dependent Insulin Secretion by a Potent, Selective sst3 Antagonist” (ACS Med Chem Lett, 2012)
# Active and inactive are the calls of the source. The rule behind the calls is not given here.
# What was measured:
# [1] = biological target: T1, Somatostatin receptor type 3 (Homo sapiens, UniProt P32745); type: functional, cell-based, CHO
# [2] = biological target: T1, Somatostatin receptor type 3; experiment: Displacement of [125I]SS-14 from human SST3 receptor expressed in CHO cells after 60 mins by scintillation counting; type: cell-based
# [3] = system: Mus musculus; experiment: Antidiabetic activity in lean C57BL/6N mouse assessed as reduction in dextrose-induced glucose excursion at 10 mg/kg, po administered 1 hr before dextrose challenge measured by intraperitoneal glucose tolerance test; type: functional; design: scale not given: the % may be the effect or the level left
# In short: (§1)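 Lean C57BL/6N Tac mice were fasted 5–6 h, then given test agent at 2 or 10 mg/kg 1 h before a dextrose challenge. Glucose tolerance was tested with ip dextrose (ipGTT) or oral dextrose (OGTT). Blood glucose excursion was followed and compared with dextrose alone.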
# [4] = biological target: Somatostatin receptor type 5 (Homo sapiens, UniProt P35346); experiment: Binding affinity to human SST5 receptor expressed in CHO cells; type: cell-based
# [5] = Cmax in C57BL/6N mouse at 2 mg/kg, po; type: ADME, organism-based; design: dose 2 mg/kg, route oral; settings: in vivo
# [6] = biological target: T2, Somatostatin receptor type 3 (Mus musculus, UniProt P30935); experiment: Displacement of [125I]SS-14 from mouse SST3 receptor expressed in CHO cells after 60 mins by scintillation counting; type: cell-based
# In short: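 Competition binding at mouse sst3, read at steady-state equilibrium. Read-out is IC50.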
# [7] = system: Mus musculus; experiment: Antidiabetic activity in lean C57BL/6N mouse assessed as reduction in dextrose-induced glucose excursion at 2 mg/kg, po administered 1 hr before dextrose challenge measured by intraperitoneal glucose tolerance test; type: functional; design: scale not given: the % may be the effect or the level left
# In short: as §1
# [8] = system: Mus musculus; experiment: Antidiabetic activity in sst3-knockout lean C57BL/6N mouse assessed as elevation in plasma insulin level at 10 mg/kg, po administered 1 hr before dextrose challenge measured after 10 mins; type: functional, organism-based; design: dose 10 mg/kg
# In short: (§2)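 Wild-type and sst3 knockout mice were predosed at −60 min with 10 mg/kg, then given a dextrose challenge. Plasma insulin was measured 10 min after dextrose. n = 5.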
# [9] = Activation of glucose-stimulated insulin secretion in C57BL/6J mouse pancreatic islets at 10 uM after 1 hr by ELISA in presence of 16 mM glucose relative to DMSO; type: functional; settings: Pancreatic islet
# In short: (§3)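 Pancreatic islets were isolated from normal C57BL/6J mice. Insulin secretion was measured at 2 and 16 mM glucose. Treatments were test agent at 10 μM, octreotide at 50 nM, the two combined, DMSO as negative control and GLP-1 at 10 nM as positive control. n = 4.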
# [10] = system: Mus musculus; experiment: Antidiabetic activity in sst3-wild-type lean C57BL/6N mouse assessed as reduction in dextrose-induced glucose excursion at 10 mg/kg, po administered 1 hr before dextrose challenge measured by intraperitoneal glucose tolerance test; type: functional; design: scale not given: the % may be the effect or the level left
# In short: (§4)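 Wild-type and sst3 knockout mice were studied side by side in an ipGTT. They were predosed with 10 mg/kg 1 h before a 2 g/kg dextrose challenge. Read-out was total blood glucose AUC, compared with dextrose alone.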
# [11] = system: Mus musculus; experiment: Antidiabetic activity in lean C57BL/6N mouse assessed as reduction in dextrose-induced glucose excursion at 10 mg/kg, po administered 1 hr before dextrose challenge measured by oral glucose tolerance test; type: functional; design: scale not given: the % may be the effect or the level left
# In short: as §1
# [12] = biological target: Somatostatin receptor type 2 (Mus musculus, UniProt P30875); experiment: Binding affinity to mouse SST2 receptor expressed in CHO cells; type: cell-based
# [13] = system: Mus musculus; experiment: Antidiabetic activity in po dosed lean C57BL/6N mouse assessed as reduction in dextrose-induced glucose excursion administered 1 hr before dextrose challenge measured by glucose tolerance test; type: functional, organism-based
# In short: as §1
# [14] = biological target: Voltage-gated L-type calcium channel (Homo sapiens, UniProt Q13936+Q13698+Q01668+O60840); experiment: Binding affinity to L-type calcium channel
# [15] = biological target: Somatostatin receptor type 4 (Mus musculus, UniProt P49660); experiment: Binding affinity to mouse SST4 receptor expressed in CHO cells; type: cell-based
# [16] = Activation of glucose-stimulated insulin secretion in C57BL/6J mouse pancreatic islets at 10 uM after 1 hr by ELISA in presence of 16 mM glucose and 50 nM sst3 agonist octreotide; type: functional; settings: Pancreatic islet
# In short: as §3
# [17] = Activation of glucose-stimulated insulin secretion in C57BL/6J mouse pancreatic islets at 10 uM after 1 hr by ELISA in presence of 2 mM glucose; type: functional; settings: Pancreatic islet
# In short: as §3
# [18] = biological target: Somatostatin receptor type 2 (Homo sapiens, UniProt P30874); experiment: Binding affinity to human SST2 receptor expressed in CHO cells; type: cell-based
# [19] = biological target: T3, Somatostatin receptor type 5 (Mus musculus, UniProt O08858); experiment: Binding affinity to mouse SST5 receptor expressed in CHO cells; type: cell-based
# T3 sequence (O08858 whole entry): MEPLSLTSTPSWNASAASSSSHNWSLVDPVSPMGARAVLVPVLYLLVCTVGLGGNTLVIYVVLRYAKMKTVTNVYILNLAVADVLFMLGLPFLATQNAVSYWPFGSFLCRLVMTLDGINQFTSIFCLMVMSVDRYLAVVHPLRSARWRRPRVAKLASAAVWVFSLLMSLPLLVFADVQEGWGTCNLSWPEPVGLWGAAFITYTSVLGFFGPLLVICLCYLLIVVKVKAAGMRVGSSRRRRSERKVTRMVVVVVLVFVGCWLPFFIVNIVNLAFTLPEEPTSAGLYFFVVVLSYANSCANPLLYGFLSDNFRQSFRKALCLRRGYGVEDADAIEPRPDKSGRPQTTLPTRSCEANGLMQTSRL
# [20] = biological target: T2, Somatostatin receptor type 3; experiment: Antagonist activity at mouse SST3 receptor expressed in CHO cells assessed as inhibition of forskolin/SS-14-stimulated cAMP accumulation preincubated for 15 mins before SS-14 challenge measured after 1 hr by time-resolved fluorescence analysis; type: functional, cell-based
# In short: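 Functional antagonism at mouse sst3 against SS-14, run as a cAMP accumulation challenge after the test molecule is prebound. Read-out is IC50.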
# [21] = biological target: Somatostatin receptor type 1 (Homo sapiens, UniProt P30872); experiment: Binding affinity to human SST1 receptor expressed in CHO cells; type: cell-based
# [22] = system: Mus musculus; experiment: Antidiabetic activity in sst3-knockout lean C57BL/6N mouse assessed as reduction in dextrose-induced glucose excursion at 10 mg/kg, po administered 1 hr before dextrose challenge measured by intraperitoneal glucose tolerance test; type: functional, organism-based; design: dose 10 mg/kg
# In short: as §4
# [23] = biological target: Somatostatin receptor type 1 (Mus musculus, UniProt P30873); experiment: Binding affinity to mouse SST1 receptor expressed in CHO cells; type: cell-based
# [24] = Half life in C57BL/6N mouse at 1 mg/kg, iv and 2 mg/kg, po; type: ADME, organism-based; settings: in vivo
# [25] = Volume of distribution at steady state in C57BL/6N mouse at 1 mg/kg, iv and 2 mg/kg, po; type: ADME, organism-based; settings: in vivo, read-out: Vdss
# [26] = system: Mus musculus; experiment: Antidiabetic activity in wild-type lean C57BL/6N mouse assessed as elevation in plasma insulin level at 10 mg/kg, po administered 1 hr before dextrose challenge measured after 10 mins; type: functional
# In short: as §2
# [27] = Oral bioavailability in C57BL/6N mouse at 2 mg/kg; type: ADME, organism-based; settings: in vivo
# [28] = system: Mus musculus; experiment: Dose normalized AUC in C57BL/6N mouse at 2 mg/kg, po; type: ADME, organism-based; design: dose 2 mg/kg, route oral; settings: in vivo
# [29] = Clearance in C57BL/6N mouse at 1 mg/kg, iv and 2 mg/kg, po; type: ADME, organism-based; settings: in vivo
# [30] = system: Mus musculus; experiment: Antidiabetic activity in lean C57BL/6N mouse assessed as reduction in dextrose-induced glucose excursion at 2 mg/kg, po administered 1 hr before dextrose challenge measured by oral glucose tolerance test; type: functional; design: scale not given: the % may be the effect or the level left
# In short: as §1
# [31] = biological target: Somatostatin receptor type 4 (Homo sapiens, UniProt P31391); experiment: Binding affinity to human SST4 receptor expressed in CHO cells; type: cell-based
# [32] = biological target: Voltage-gated inwardly rectifying potassium channel KCNH2 (Homo sapiens, UniProt Q12809); experiment: Displacement of [35S]MK499 from human Erg expressed in HEK293 cells after 60 mins by scintillation counting; type: cell-based
# Chain of Voltage-gated inwardly rectifying potassium channel KCNH2 (Q12809 whole entry): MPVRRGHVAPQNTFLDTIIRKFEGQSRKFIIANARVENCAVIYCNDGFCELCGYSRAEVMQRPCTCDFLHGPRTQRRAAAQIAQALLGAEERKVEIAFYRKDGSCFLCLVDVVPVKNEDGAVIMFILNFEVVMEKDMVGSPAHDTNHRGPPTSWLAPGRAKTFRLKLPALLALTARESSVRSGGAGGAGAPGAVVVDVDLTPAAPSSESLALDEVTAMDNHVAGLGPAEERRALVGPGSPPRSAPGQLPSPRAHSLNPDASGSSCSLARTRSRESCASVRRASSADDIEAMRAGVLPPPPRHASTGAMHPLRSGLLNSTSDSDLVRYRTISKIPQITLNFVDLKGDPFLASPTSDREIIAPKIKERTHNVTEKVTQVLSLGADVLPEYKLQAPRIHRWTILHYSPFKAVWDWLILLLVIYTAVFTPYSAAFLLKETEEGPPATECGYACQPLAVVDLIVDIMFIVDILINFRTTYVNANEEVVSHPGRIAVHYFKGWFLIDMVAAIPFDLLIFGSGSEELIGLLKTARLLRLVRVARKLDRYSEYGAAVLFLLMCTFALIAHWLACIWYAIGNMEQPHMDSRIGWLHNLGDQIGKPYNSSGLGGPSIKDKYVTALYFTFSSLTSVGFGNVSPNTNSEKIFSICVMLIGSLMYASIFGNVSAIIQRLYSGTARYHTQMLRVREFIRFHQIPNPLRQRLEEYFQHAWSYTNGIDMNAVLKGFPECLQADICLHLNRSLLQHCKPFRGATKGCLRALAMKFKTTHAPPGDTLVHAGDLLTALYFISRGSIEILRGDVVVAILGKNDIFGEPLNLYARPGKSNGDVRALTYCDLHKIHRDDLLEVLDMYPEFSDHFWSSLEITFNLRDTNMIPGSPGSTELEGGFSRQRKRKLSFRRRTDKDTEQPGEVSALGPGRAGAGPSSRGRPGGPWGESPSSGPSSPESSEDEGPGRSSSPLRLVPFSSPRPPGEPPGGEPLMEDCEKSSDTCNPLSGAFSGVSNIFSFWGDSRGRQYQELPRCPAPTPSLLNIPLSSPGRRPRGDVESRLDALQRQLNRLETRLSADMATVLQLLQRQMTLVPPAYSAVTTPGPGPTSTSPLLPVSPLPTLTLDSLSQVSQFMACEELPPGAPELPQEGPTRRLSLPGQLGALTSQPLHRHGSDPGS
# T1 sequence (P32745 whole entry): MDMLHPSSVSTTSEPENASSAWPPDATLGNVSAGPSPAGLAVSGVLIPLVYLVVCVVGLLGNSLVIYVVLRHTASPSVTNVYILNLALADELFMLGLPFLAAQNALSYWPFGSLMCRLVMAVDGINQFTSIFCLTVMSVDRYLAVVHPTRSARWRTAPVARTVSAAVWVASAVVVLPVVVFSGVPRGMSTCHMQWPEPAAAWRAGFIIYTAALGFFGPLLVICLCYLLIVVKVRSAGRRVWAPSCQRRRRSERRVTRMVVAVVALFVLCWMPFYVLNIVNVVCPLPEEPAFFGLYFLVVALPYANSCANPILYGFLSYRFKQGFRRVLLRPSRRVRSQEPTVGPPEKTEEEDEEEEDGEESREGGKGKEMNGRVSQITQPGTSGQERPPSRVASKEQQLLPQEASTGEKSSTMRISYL
# T2 sequence (P30935 whole entry): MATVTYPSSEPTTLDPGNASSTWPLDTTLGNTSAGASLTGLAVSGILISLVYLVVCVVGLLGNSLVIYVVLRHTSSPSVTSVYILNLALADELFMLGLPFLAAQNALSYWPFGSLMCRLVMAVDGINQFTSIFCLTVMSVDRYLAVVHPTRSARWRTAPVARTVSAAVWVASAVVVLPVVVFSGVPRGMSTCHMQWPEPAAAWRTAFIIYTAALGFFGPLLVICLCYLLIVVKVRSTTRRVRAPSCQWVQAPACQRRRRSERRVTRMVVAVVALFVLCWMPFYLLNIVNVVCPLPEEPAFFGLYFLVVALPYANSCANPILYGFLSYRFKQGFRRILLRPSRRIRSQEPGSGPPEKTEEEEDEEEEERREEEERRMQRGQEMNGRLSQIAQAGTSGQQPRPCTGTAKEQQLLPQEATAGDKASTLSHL
# Chain of Somatostatin receptor type 4 (Mus musculus, UniProt P49660) (P49660 as listed by the source): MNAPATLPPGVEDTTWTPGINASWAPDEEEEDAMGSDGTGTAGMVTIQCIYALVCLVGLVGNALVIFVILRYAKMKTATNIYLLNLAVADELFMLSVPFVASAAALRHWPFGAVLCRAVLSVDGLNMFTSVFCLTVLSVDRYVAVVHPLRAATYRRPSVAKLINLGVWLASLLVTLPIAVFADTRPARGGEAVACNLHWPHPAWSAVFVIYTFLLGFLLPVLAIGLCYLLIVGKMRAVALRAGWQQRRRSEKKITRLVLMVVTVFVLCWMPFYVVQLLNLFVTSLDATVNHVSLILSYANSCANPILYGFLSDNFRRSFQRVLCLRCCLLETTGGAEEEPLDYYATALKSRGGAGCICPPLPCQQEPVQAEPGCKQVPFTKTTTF
# Chain of Somatostatin receptor type 2 (Homo sapiens, UniProt P30874) (P30874 whole entry): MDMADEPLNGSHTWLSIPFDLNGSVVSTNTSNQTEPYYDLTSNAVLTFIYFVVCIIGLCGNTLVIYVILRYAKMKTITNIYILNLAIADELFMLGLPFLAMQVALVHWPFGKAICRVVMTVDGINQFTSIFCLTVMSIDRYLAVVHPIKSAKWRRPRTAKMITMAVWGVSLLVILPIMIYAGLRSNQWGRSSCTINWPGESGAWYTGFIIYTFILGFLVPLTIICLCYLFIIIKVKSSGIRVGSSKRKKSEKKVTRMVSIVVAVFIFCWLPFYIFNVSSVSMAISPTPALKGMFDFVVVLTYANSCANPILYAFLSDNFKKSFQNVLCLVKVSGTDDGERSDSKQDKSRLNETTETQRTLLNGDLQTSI
# Chain of Somatostatin receptor type 2 (Mus musculus, UniProt P30875) (P30875 whole entry): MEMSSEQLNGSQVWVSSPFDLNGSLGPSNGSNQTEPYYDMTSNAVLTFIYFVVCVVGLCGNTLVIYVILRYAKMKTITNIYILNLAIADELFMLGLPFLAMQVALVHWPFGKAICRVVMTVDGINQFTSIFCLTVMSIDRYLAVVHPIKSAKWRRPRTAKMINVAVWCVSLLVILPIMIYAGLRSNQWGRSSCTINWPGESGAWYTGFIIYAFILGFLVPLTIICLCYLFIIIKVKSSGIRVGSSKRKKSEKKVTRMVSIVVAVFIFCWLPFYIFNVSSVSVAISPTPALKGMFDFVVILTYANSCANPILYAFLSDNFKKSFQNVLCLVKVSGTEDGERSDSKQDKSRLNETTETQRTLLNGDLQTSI
# Chain of Somatostatin receptor type 5 (Homo sapiens, UniProt P35346) (P35346 whole entry): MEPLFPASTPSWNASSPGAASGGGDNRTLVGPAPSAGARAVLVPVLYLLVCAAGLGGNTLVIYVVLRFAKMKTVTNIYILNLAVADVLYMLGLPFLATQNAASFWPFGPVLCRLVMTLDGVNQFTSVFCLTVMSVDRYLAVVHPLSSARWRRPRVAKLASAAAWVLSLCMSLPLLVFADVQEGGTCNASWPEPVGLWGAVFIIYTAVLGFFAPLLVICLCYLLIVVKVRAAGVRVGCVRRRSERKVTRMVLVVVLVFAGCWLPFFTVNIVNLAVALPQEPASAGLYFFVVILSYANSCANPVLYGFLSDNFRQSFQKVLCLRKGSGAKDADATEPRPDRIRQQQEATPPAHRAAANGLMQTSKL
# Chain of Somatostatin receptor type 4 (Homo sapiens, UniProt P31391) (P31391 whole entry): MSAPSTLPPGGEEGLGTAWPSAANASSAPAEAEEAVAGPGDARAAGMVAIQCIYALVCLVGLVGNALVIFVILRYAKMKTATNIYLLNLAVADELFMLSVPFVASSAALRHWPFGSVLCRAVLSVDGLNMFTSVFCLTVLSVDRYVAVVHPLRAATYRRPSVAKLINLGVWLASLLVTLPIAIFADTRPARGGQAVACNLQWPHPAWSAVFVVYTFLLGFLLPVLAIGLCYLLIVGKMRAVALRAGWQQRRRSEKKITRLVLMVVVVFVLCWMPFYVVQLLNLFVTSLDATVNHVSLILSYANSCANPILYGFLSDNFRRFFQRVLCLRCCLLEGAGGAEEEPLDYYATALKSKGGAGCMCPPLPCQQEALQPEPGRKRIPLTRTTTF
# Chain of Somatostatin receptor type 1 (Homo sapiens, UniProt P30872) (P30872 whole entry): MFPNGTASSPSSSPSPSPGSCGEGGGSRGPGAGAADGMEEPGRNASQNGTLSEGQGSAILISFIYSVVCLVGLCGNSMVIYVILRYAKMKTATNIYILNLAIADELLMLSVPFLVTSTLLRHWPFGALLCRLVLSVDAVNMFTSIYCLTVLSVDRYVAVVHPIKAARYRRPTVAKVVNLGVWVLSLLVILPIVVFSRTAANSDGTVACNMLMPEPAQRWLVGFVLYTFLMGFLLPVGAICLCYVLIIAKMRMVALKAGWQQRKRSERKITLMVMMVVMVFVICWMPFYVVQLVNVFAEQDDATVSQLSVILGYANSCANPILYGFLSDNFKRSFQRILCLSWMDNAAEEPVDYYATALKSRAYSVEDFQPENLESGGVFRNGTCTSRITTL
# Chain of Somatostatin receptor type 1 (Mus musculus, UniProt P30873) (P30873 whole entry): as the sequence (P30872 whole entry) above, with G25A, G26C, A32S, T385A, T389S counted along it
compound,measurement,setting,value
CC(C)(C)OC(=O)N1CCC(C2N[C@@H](c3nc(-c4ccccc4)c[nH]3)Cc3c2[nH]c2ccccc32)CC1 (some centres not stated),IC50,[1],1000 nM
same,IC50,[2],7 nM
c1ccc(-c2c[nH]c([C@H]3Cc4c([nH]c5ccccc45)[C@@H](C4CCOCC4)N3)n2)cc1,Activity,[3],78%
same,IC50,[4],> 1000 nM
same,Cmax,[5],840 nM
same,IC50,[6],8.9 nM
same,Activity,[7],58%
same,Activity,[8],inactive
same,Activity,[9],44%
same,Activity,[10],26%
same,Activity,[11],67%
same,IC50,[12],> 10 µM
same,Activity,[13],Dose-dependent effect
same,IC50,[14],1900 nM
same,IC50,[15],> 10 µM
same,Activity,[16],Active
same,Activity,[17],inactive
same,IC50,[18],> 1000 nM
same,IC50,[19],> 10 µM
same,IC50,[20],16 nM
same,IC50,[21],> 1000 nM
same,Activity,[22],inactive
same,IC50,[23],> 10 µM
same,IC50,[1],22 nM
same,half-life,[24],96 min
same,Vd,[25],1.6 L/kg
same,Activity,[26],50%
same,bioavailability,[27],45%
same,IC50,[2],14 nM
same,AUC/dose,[28],1.3 µM·h/mg
same,clearance,[29],15 mL/min/kg
same,Activity,[30],66%
same,IC50,[31],> 1000 nM
O=S1(=O)CCC(C2N[C@@H](c3nc(-c4ccccc4)c[nH]3)Cc3c2[nH]c2ccccc32)CC1 (some centres not stated),IC50,[32],100 nM
same,IC50,[1],290 nM
same,IC50,[2],120 nM
CCCCC1(CCCC)N[C@@H](c2nc(-c3ccccc3)c[nH]2)Cc2c1[nH]c1ccccc21,IC50,[32],150 nM
same,IC50,[14],128 nM
same,clearance,[29],126 mL/min/kg
"[O-][S+]1CCC(C2N[C@@H](c3nc(-c4ccccc4)c[nH]3)Cc3c2[nH]c2ccccc32)CC1 (single isomer, unassigned; isomer 2)",IC50,[32],100 nM
same,IC50,[1],24 nM
same,IC50,[2],21 nM
c1ccc(-c2c[nH]c([C@H]3Cc4c([nH]c5ccccc45)C(C4CCSCC4)N3)n2)cc1 (some centres not stated),IC50,[32],120 nM
same,IC50,[1],10 nM
same,IC50,[2],1.7 nM
CCOCC1(COCC)N[C@@H](c2nc(-c3ccccc3)c[nH]2)Cc2c1[nH]c1ccccc21,Cmax,[5],130 nM
same,IC50,[14],1526 nM
same,half-life,[24],32.4 min
same,Vd,[25],0.7 L/kg
same,bioavailability,[27],4%
same,AUC/dose,[28],0.06 µM·h/mg
same,clearance,[29],31 mL/min/kg
COC(=O)N1CCC(C2N[C@@H](c3nc(-c4ccccc4)c[nH]3)Cc3c2[nH]c2ccccc32)CC1 (some centres not stated),IC50,[32],700 nM
same,IC50,[1],66 nM
same,IC50,[2],4 nM
"[O-][S+]1CCC(C2N[C@@H](c3nc(-c4ccccc4)c[nH]3)Cc3c2[nH]c2ccccc32)CC1 (single isomer, unassigned; isomer 1)",IC50,[1],380 nM
same,IC50,[2],220 nM
